Reference: ChEMBL document CHEMBL4706487, “Antitumor agents 7. Synthesis, antiproliferative activity and molecular modeling of new l-lysine-conjugated pyridophenoxazinones as potent DNA-binding ligands and topoisomerase IIα inhibitors” (Eur J Med Chem, 2020)
Calls of active or inactive are those of the source. The calls are words filed in the database; no cut-off is given here.

How the values were obtained:
CCRF-CEM = assay: Antiproliferative activity against human CCRF-CEM cells assessed as cell viability measured after 4 days by MTT assay; assay type: functional, cell-based; details: 96 h
Summary of the method: (§1)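 Leukemia/lymphoma cells (RPMI 1640, 10% FCS) resuspended at 1 × 10⁵ cells/mL with serial drug dilutions and read by MTT after 96 h at 37 °C. Solid-tumor cells (own media, 10% FCS) were seeded at 5 × 10⁴ cells/mL, allowed 16 h to adhere, then dosed and read by MTT 4 days later. IC50 was derived by linear regression of growth as % of untreated controls.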

CCRF-SB = assay: Antiproliferative activity against human CCRF-SB cells assessed as cell viability measured after 4 days by MTT assay; assay type: functional, cell-based; details: 96 h; summary of the method: as §1
MT4 = assay: Antiproliferative activity against human MT-4 cells assessed as cell viability measured after 4 days by MTT assay; assay type: functional, cell-based; details: MT4, 96 h; summary of the method: as §1
HT-29 = assay: Antiproliferative activity against human HT-29 cells assessed as cell viability measured after 4 days by MTT assay; assay type: functional, cell-based; details: HT-29, 96 h; summary of the method: as §1
MCF7 [1] = assay: Antiproliferative activity against human MCF7 cells assessed as cell viability measured after 4 days by MTT assay; assay type: functional, cell-based; details: MCF7, 96 h; summary of the method: as §1
HeLa = assay: Antiproliferative activity against human HeLa cells assessed as cell viability measured after 4 days by MTT assay; assay type: functional, cell-based; details: 96 h
Summary of the method: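 Solid-tumor cells (own media, 10% FCS) were seeded at 5 × 10⁴ cells/mL, allowed 16 h to adhere, then dosed and read by MTT 4 days later. IC50 was derived by linear regression of growth as % of untreated controls.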

ACHN = assay: Antiproliferative activity against human ACHN cells assessed as cell viability measured after 4 days by MTT assay; assay type: functional, cell-based; details: 96 h; summary of the method: as §1
SK-MEL-28 = assay: Antiproliferative activity against human SKMEL-28 cells assessed as cell viability measured after 4 days by MTT assay; assay type: functional, cell-based; details: SK-MEL-28, 96 h; summary of the method: as §1
G-361 = assay: Antiproliferative activity against human G-361 cells assessed as cell viability measured after 4 days by MTT assay; assay type: functional, cell-based; details: G-361, 96 h; summary of the method: as §1
Calf thymus DNA [2] = assay: Binding affinity to calf thymus DNA assessed as lamda max by UV-vis spectroscopy; assay type: nucleic-acid assay; details: Bos taurus
Summary of the method: (§2)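 ctDNA held at 0.2 mM in phosphate buffer pH 7 and titrated with drug from […]. UV-vis spectra recorded in a 1 cm quartz cuvette. Binding constant was taken by the mole-ratio method from optical density changes at 260 nm, using a double reciprocal plot.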

Calf thymus DNA [3] = assay: Binding affinity to calf thymus DNA assessed as isosbestic point by UV-vis spectroscopy; assay type: nucleic-acid assay; details: Bos taurus; summary of the method: as §2
Calf thymus DNA [4] = assay: Binding affinity to calf thymus DNA assessed as red shift by UV-vis spectroscopy; assay type: nucleic-acid assay; design: unit not given here; details: Bos taurus; summary of the method: as §2
DNA [5] = assay: Binding affinity at Escherichia coli pBR322 DNA assessed as unwinding of supercoiled DNA at 10 uM incubated for 10 mins in presence of human topoisomerase 1 by agarose gel based electrophoresis; assay type: nucleic-acid assay
Summary of the method: (§3)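 Intercalation assay with relaxed pBR322 (300 ng) and 2 units human Topo I in 50 mM Tris-HCl pH 7.5, 2.5 mM MgCl₂, 0.5 mM DTT and 50 µg/mL BSA, run 10 min at 37 °C. Stopped by phenol/chloroform/isoamyl alcohol extraction. Products run on 1.2% agarose in TAE, 2 V/cm for 15 h, then EtBr-stained. EtBr served as control; three independent experiments.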

DNA [6] = assay: Binding affinity at Escherichia coli pBR322 DNA assessed as unwinding of supercoiled DNA at 0.1 uM incubated for 10 mins in presence of human topoisomerase 1 by agarose gel based electrophoresis; assay type: nucleic-acid assay; summary of the method: as §3
[7] = target: DNA topoisomerase 2-alpha (Homo sapiens) (UniProt P11388); assay: Inhibition of human topoisomerase 2alpha mediated pBR322 DNA relaxation at 1 uM by agarose gel electrophoresis relative to control
DNA topoisomerase 2-alpha (Homo sapiens), sequence (P11388 whole entry): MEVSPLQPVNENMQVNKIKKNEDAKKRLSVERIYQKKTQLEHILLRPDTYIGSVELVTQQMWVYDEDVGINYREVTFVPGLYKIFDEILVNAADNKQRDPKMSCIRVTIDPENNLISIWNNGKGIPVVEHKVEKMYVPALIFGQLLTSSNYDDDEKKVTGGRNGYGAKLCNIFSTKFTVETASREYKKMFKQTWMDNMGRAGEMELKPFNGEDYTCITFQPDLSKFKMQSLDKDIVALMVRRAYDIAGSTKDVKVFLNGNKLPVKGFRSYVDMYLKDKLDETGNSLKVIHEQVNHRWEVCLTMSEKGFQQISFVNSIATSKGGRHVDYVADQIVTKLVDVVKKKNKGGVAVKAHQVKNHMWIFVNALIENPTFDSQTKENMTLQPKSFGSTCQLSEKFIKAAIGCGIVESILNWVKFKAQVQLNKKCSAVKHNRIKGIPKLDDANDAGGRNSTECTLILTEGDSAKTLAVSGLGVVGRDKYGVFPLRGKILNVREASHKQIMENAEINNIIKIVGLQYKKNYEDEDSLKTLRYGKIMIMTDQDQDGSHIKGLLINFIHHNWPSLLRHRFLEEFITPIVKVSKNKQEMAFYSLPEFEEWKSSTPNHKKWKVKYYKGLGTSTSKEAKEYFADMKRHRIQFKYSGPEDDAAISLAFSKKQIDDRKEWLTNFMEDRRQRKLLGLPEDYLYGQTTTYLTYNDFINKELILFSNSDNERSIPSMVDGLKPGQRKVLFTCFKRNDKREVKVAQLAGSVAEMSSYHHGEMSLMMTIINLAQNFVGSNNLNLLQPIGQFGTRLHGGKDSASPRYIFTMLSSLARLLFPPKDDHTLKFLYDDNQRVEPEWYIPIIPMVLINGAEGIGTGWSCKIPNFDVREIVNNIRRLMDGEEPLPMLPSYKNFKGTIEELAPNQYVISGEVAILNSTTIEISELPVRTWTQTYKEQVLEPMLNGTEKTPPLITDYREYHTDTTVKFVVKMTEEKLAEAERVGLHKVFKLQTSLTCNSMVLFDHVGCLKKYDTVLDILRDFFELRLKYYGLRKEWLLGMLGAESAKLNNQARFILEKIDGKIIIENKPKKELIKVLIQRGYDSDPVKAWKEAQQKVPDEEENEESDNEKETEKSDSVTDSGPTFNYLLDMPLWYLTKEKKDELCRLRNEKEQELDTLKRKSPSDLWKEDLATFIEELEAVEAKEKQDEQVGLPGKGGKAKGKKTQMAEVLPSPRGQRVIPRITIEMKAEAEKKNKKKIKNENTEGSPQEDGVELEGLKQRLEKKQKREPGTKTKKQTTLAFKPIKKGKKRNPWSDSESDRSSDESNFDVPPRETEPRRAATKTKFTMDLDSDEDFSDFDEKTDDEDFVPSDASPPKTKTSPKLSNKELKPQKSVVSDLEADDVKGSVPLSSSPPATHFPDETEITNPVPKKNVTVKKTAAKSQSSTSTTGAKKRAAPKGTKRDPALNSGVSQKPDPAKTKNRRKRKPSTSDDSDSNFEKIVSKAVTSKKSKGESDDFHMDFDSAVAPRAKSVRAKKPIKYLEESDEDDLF

[8] = target: DNA topoisomerase 2-alpha (Homo sapiens) (UniProt P11388); assay: Inhibition of human topoisomerase 2alpha mediated pBR322 DNA relaxation at 2 uM by agarose gel electrophoresis relative to control
[9] = target: DNA topoisomerase 2-alpha (Homo sapiens) (UniProt P11388); assay: Poison activity at human topo2alpha assessed as induction of accumulation of topo-2/DNA cleavage complex formation at 1 to 5 uM using […] plasmid incubated for 10 mins by agarose gel electrophoresis; details: dose 1-5 µM
Summary of the method: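 Supercoiled pBR322 incubated with purified Topo IIα and drug for 10 min at 30 °C. Stopped with 0.35% SDS plus 0.3 mg/mL proteinase K (final), then 1 h at 56 °C. Products run on 1.2% agarose gels containing EtBr. Linear DNA quantified by gel densitometry; averages of three independent experiments.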

Calf thymus DNA [10] = assay: Binding affinity to calf thymus DNA assessed as hypochromism by UV-vis spectroscopy; details: Bos taurus
MCF7 [11] = assay: Induction of DNA damage in human MCF7 cells assessed as increase in gammaH2AX foci at 5 to 10 uM measured after 0.5 to 3 hrs by Western blot analysis; assay type: functional, cell-based; details: dose 5-10 µM, time 0.5-3 hrs
Summary of the method: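 MCF-7 cells were treated for 0.5, 1 and 3 h, washed with ice-cold PBS and lysed in RIPA buffer containing PMSF and protease inhibitors. Lysates run on SDS-PAGE, blotted to PVDF and probed for H2AX, with β-actin as loading control. Detection by HRP secondary antibody and enhanced chemiluminescence.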

[12] = target: DNA topoisomerase 2-alpha (Homo sapiens) (UniProt P11388); assay: Inhibition of human topoisomerase 2alpha mediated pBR322 DNA relaxation at 0.7 uM by agarose gel electrophoresis relative to control
[13] = target: DNA topoisomerase 2-alpha (Homo sapiens) (UniProt P11388); assay: Inhibition of human topoisomerase 2alpha mediated pBR322 DNA relaxation at 1.5 uM by agarose gel electrophoresis relative to control
[14] = target: DNA topoisomerase 2-beta (Homo sapiens) (UniProt Q02880); assay: Poison activity at topo2beta (unknown origin) assessed as induction of accumulation of topo-2/DNA cleavage complex formation by agarose gel electrophoresis
DNA topoisomerase 2-beta (Homo sapiens), sequence (Q02880 whole entry): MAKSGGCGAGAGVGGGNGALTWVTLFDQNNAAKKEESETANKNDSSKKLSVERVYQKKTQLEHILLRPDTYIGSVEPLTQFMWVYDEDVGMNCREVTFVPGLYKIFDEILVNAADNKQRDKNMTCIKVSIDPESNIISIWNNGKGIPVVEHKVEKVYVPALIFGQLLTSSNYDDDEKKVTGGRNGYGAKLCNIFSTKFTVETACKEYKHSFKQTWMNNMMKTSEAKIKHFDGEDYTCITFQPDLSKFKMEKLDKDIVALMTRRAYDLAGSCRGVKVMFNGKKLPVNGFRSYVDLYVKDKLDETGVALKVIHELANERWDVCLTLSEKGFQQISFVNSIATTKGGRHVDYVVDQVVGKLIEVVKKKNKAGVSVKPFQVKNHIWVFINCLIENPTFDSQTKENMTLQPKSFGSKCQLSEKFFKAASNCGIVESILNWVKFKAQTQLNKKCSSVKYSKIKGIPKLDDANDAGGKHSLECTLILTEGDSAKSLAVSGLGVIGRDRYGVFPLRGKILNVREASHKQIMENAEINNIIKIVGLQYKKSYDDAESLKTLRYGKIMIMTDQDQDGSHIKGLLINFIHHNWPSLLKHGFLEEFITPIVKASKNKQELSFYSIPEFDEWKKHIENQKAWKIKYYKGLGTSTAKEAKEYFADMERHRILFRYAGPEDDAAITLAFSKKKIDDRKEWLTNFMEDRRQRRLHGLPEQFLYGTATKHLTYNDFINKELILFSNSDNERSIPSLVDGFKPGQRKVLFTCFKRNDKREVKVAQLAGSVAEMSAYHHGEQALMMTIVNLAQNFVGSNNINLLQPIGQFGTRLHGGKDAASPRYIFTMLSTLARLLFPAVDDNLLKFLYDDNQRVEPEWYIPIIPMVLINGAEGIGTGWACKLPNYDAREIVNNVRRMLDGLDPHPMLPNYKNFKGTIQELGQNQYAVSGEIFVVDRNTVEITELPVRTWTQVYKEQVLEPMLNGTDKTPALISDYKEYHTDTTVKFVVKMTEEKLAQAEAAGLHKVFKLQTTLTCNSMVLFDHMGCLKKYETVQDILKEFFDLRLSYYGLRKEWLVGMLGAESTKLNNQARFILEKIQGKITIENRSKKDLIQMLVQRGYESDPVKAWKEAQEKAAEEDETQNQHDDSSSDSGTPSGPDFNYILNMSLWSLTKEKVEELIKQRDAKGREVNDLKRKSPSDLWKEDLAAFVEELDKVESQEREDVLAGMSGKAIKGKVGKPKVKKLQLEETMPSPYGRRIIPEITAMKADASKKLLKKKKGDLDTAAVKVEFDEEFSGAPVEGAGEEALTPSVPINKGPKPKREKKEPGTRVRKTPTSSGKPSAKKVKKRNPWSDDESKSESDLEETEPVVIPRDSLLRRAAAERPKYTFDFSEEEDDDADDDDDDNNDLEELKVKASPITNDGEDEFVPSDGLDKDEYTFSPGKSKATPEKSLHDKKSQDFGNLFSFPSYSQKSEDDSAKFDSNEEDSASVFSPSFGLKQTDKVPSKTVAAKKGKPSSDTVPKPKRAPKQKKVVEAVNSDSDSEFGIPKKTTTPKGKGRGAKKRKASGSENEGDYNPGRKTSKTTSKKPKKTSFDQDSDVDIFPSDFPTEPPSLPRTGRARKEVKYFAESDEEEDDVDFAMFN

MCF7 [15] = assay: Induction of DNA damage in human MCF7 cells assessed as increase tail length at 1 to 10 uM after 24 hrs by comet assay; assay type: functional, cell-based; details: dose 1-10 µM
Summary of the method: (§4)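 About 1 × 10⁵ MCF-7 cells seeded; after 24 h, drug added for 24 h, with 10 µM VP-16 as positive control. Alkaline comet assay: lysis 1 h at 4 °C at pH 10, unwinding at pH 13, then electrophoresis at 30 V for 15 min. Slides neutralized, PI-stained and imaged by fluorescence microscopy at 10×. Tail lengths were taken from randomly selected cells.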

MCF7 [16] = assay: Induction of DNA damage in human MCF7 cells assessed as increase tail length at 10 uM after 24 hrs by comet assay (reference value: 8%); assay type: functional; summary of the method: as §4
MCF7 [17] = assay: Induction of cell cycle arrest in human MCF7 cells assessed as accumulation of cells at G0/G1 phase at 0.1 uM after 12 hrs by flow cytometry (reference value: 51.7%); assay type: functional
Summary of the method: (§5)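 MCF-7 cells exposed continuously to vehicle or 0.1 µM drug for 12, 24 and 48 h. Cell cycle distribution was assessed by flow cytometry.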

MCF7 [18] = assay: Induction of cell cycle arrest in human MCF7 cells assessed as accumulation of cells at S phase at 0.1 uM after 12 hrs by flow cytometry (reference value: 31.3%); assay type: functional; summary of the method: as §5
MCF7 [19] = assay: Induction of cell cycle arrest in human MCF7 cells assessed as accumulation of cells at G2/M phase at 0.1 uM after 12 hrs by flow cytometry (reference value: 17%); assay type: functional; summary of the method: as §5
MCF7 [20] = assay: Induction of cell cycle arrest in human MCF7 cells assessed as accumulation of cells at G0/G1 phase at 0.1 uM after 24 hrs by flow cytometry (reference value: 51.7%); assay type: functional; summary of the method: as §5
MCF7 [21] = assay: Induction of cell cycle arrest in human MCF7 cells assessed as accumulation of cells at S phase at 0.1 uM after 24 hrs by flow cytometry (reference value: 31.3%); assay type: functional; summary of the method: as §5
MCF7 [22] = assay: Induction of cell cycle arrest in human MCF7 cells assessed as accumulation of cells at G2/M phase at 0.1 uM after 24 hrs by flow cytometry (reference value: 17%); assay type: functional; summary of the method: as §5
MCF7 [23] = assay: Induction of cell cycle arrest in human MCF7 cells assessed as accumulation of cells at G0/G1 phase at 0.1 uM after 48 hrs by flow cytometry (reference value: 51.7%); assay type: functional; summary of the method: as §5
MCF7 [24] = assay: Induction of cell cycle arrest in human MCF7 cells assessed as accumulation of cells at S phase at 0.1 uM after 48 hrs by flow cytometry (reference value: 31.3%); assay type: functional; summary of the method: as §5
MCF7 [25] = assay: Induction of cell cycle arrest in human MCF7 cells assessed as accumulation of cells at G2/M phase at 0.1 uM after 48 hrs by flow cytometry (reference value: 17%); assay type: functional; summary of the method: as §5

Row | IC50 (CCRF-CEM) | IC50 (CCRF-SB) | IC50 (HT-29) | IC50 (MCF7 [1]) | IC50 (HeLa) | IC50 (ACHN) | IC50 (SK-MEL-28) | Activity (Calf thymus DNA [2]) | Activity (Calf thymus DNA [3]) | Activity (Calf thymus DNA [4]) | Activity (DNA [5]) | Activity (DNA [6]) | Activity (Calf thymus DNA [10]) | Structure (SMILES) | IC50 (MT4) | IC50 (G-361) | Activity [9] | further results
1 | 20 nM | 20 nM | 3 nM | 7 nM | 5 nM | 8 nM | 2 nM | 443 | 395 nm | 447 | Active | Active | 28 | NCCCC[C@H](NC(=O)c1ccc2nc3c4cccnc4c(=O)cc-3oc2c1)C(=O)O | 10 nM | 1 nM | Active | inhibition [7]: 50%; inhibition [8]: 100%
2 | – | – | – | 230 nM | – | – | – | – | – | – | – | – | – | O=c1cc2oc3ccccc3nc-2c2cccnc12 | – | – | – | –
3 | 3 nM | 5 nM | 4 nM | 3 nM | 5 nM | 5 nM | 2 nM | 443 | 340 nm | 448 | Active | Active | 58% | N[C@@H](CCCCNC(=O)c1ccc2nc3c4cccnc4c(=O)cc-3oc2c1)C(=O)O | 6 nM | 6 nM | Active | Activity (MCF7 [11]): Active; inhibition [12]: 50%; inhibition [13]: 100%; Activity [14]: inactive; Activity (MCF7 [15]): Active; Activity (MCF7 [16]): 50%; Activity (MCF7 [17]): 51.71%; Activity (MCF7 [18]): 30.5%; Activity (MCF7 [19]): 17.8%; Activity (MCF7 [20]): 48%; Activity (MCF7 [21]): 26%; Activity (MCF7 [22]): 26%; Activity (MCF7 [23]): 42.5%; Activity (MCF7 [24]): 8.73%; Activity (MCF7 [25]): 48.77%
4 | 150 nM | 100 nM | 120 nM | 120 nM | 150 nM | 100 nM | 100 nM | 441 | 275 nm | 446 | – | – | 17% | N[C@@H](CCCCNC(=O)c1ccc2oc3cc(=O)c4cccnc4c-3nc2c1)C(=O)O | 150 nM | 30 nM | – | –
5 | 100 nM | 120 nM | 80 nM | 100 nM | 80 nM | 100 nM | 120 nM | 437 | 343 nm | 440 | Active | – | 30% | NCCCC[C@H](NC(=O)c1ccc2oc3cc(=O)c4ncccc4c-3nc2c1)C(=O)O | 90 nM | 60 nM | – | –
6 | 40 nM | 80 nM | 20 nM | 60 nM | 50 nM | 50 nM | 40 nM | 436 | 310 nm | 440 | Active | – | 39% | N[C@@H](CCCCNC(=O)c1ccc2oc3cc(=O)c4ncccc4c-3nc2c1)C(=O)O | 90 nM | 20 nM | – | –
